Measurements taken from ChEMBL document CHEMBL2034864, “Synthesis, characterization, antimicrobial activities and QSAR studies of some 10a-phenylbenzo[b]indeno[1,2-e][1,4]thiazin-11(10aH)-ones” (2012).
Converted amounts (≈) assume the structure as drawn. The source made the active and inactive calls. The calls are words filed in the database; no cut-off is given here.

What was measured:
Staphylococcus aureus = experiment: Antibacterial activity against Staphylococcus aureus MTCC 7443 after 24 hrs by serial dilution technique; type: functional; conditions: for MIC: Staphylococcus aureus, MTCC 7443, 24 h
Method in brief: (§1)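 Compounds were dissolved in DMSO as stock, diluted to 100 µg/mL in Luria broth, then two-fold serially diluted from 100 to 1.56 µg/mL. Bacteria were grown in Luria broth at 37 °C, centrifuged and washed three times with PBS. They were inoculated into each dilution in triplicate and incubated 24 h at 37 °C. Growth was read visually and spectrophotometrically. Controls were penicillin, streptomycin and DMSO. MIC is in µmol/mL.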

Escherichia coli = experiment: Antibacterial activity against Escherichia coli MTCC 42 after 24 hrs by serial dilution technique; type: functional; conditions: for MIC: Escherichia coli, MTCC 42, 24 h; method in brief: as §1
Candida albicans = experiment: Antifungal activity against Candida albicans MTCC 183 after 72 hrs by serial dilution technique; type: functional
Method in brief: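 Compounds were dissolved in DMSO as stock, diluted to 100 µg/mL in potato dextrose broth, then two-fold serially diluted from 100 to 1.56 µg/mL. Fungi were grown in Sabouraud dextrose broth at 28 °C: A. fumigatus for 2–3 weeks, C. albicans for 48 h. Spores were centrifuged, washed in sterile water and inoculated in triplicate, then incubated 72 h at 28 °C. MIC was assigned by CFU assay. Controls were fluconazole and DMSO.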

Aspergillus fumigatus = experiment: Antifungal activity against Aspergillus fumigatus MTCC 2550 after 72 hrs by serial dilution technique
Bacillus subtilis = experiment: Antibacterial activity against Bacillus subtilis MTCC 441 after 24 hrs by serial dilution technique; type: functional; conditions: for MIC: Bacillus subtilis, MTCC 441, 24 h; method in brief: as §1
Pseudomonas aeruginosa = experiment: Antibacterial activity against Pseudomonas aeruginosa MTCC 7952 after 24 hrs by serial dilution technique; type: functional; conditions: for MIC: Pseudomonas aeruginosa, MTCC 7952, 24 h; method in brief: as §1
[1] = Candida albicans, MTCC 183, 72 h
[2] = Aspergillus fumigatus, MTCC 2550, 72 h

SMILES | -logMIC (Staphylococcus aureus) | MIC (Staphylococcus aureus) | -logMIC (Escherichia coli) | MIC (Escherichia coli) | MIC (Candida albicans) | MIC (Aspergillus fumigatus) | -logMIC (Bacillus subtilis) | MIC (Bacillus subtilis) | -logMIC (Pseudomonas aeruginosa) | MIC (Pseudomonas aeruginosa) | -logMIC (Candida albicans) | MIC (Candida albicans; [1]) | -logMIC (Aspergillus fumigatus) | MIC (Aspergillus fumigatus; [2])
COc1ccc(C23Sc4ccccc4N=C2c2ccccc2C3=O)cc1 (configuration not stated) | 0.85 | 140 µM (≈ 50 µg/mL) | 1.15 | 70 µM (≈ 25 µg/mL) | inactive | inactive |  |  |  |  |  |  |  | 
Cc1ccc(C23Sc4cc(Br)ccc4N=C2c2ccccc2C3=O)cc1 (configuration not stated) | 0.92 | 119 µM (≈ 50.1 µg/mL) | 1.23 | 59.4 µM (≈ 25 µg/mL) |  |  | 1.53 | 29.8 µM (≈ 12.5 µg/mL) | 1.23 | 59.4 µM (≈ 25 µg/mL) | 0.92 | 119 µM (≈ 50.1 µg/mL) | 0.92 | 119 µM (≈ 50.1 µg/mL)
Cc1ccc2c(c1)SC1(c3ccc(Cl)cc3)C(=O)c3ccccc3C1=N2 (configuration not stated) |  |  | 1.18 | 66.6 µM (≈ 25 µg/mL) |  |  | 1.18 | 66.5 µM (≈ 25 µg/mL) | 1.18 | 66.6 µM (≈ 25 µg/mL) | 1.18 | 66.6 µM (≈ 25 µg/mL) | 0.88 | 133 µM (≈ 50.1 µg/mL)
COc1ccc2c(c1)SC1(c3ccccc3)C(=O)c3ccccc3C1=N2 (configuration not stated) | 0.85 | 140 µM (≈ 50 µg/mL) |  |  | inactive | inactive | 1.15 | 70 µM (≈ 25 µg/mL) | 1.46 | 35 µM (≈ 12.5 µg/mL) |  |  |  | 
COc1ccc2c(c1)SC1(c3ccc(Cl)cc3)C(=O)c3ccccc3C1=N2 (configuration not stated) | 1.8 | 15.9 µM (≈ 6.23 µg/mL) | 1.19 | 63.9 µM (≈ 25 µg/mL) |  |  | 1.5 | 31.9 µM (≈ 12.5 µg/mL) | 1.19 | 63.9 µM (≈ 25 µg/mL) | 1.5 | 31.9 µM (≈ 12.5 µg/mL) | 1.5 | 31.9 µM (≈ 12.5 µg/mL)
Cc1ccc(C23Sc4ccccc4N=C2c2ccccc2C3=O)cc1 (configuration not stated) | 0.53 | 293 µM (≈ 100 µg/mL) |  |  | inactive | inactive | 1.14 | 73.2 µM (≈ 25 µg/mL) | 1.14 | 73.2 µM (≈ 25 µg/mL) |  |  |  | 
COc1ccc(C23Sc4cc(OC)ccc4N=C2c2ccccc2C3=O)cc1 (configuration not stated) | 1.79 | 16.1 µM (≈ 6.24 µg/mL) | 1.79 | 16.1 µM (≈ 6.24 µg/mL) |  |  | 2.4 | 4 µM (≈ 1.55 µg/mL) |  |  | 1.19 | 64.5 µM (≈ 25 µg/mL) | 1.19 | 64.5 µM (≈ 25 µg/mL)
COc1ccc(C23Sc4cc(C)ccc4N=C2c2ccccc2C3=O)cc1 (configuration not stated) | 1.17 | 67.3 µM (≈ 25 µg/mL) | 1.17 | 67.3 µM (≈ 25 µg/mL) |  |  | 1.47 | 33.6 µM (≈ 12.5 µg/mL) | 1.17 | 67.3 µM (≈ 25 µg/mL) | 1.47 | 33.6 µM (≈ 12.5 µg/mL) | 0.87 | 135 µM (≈ 50 µg/mL)
CN[C@@H]1[C@H](O[C@H]2[C@H](O[C@H]3[C@H](O)[C@@H](O)[C@H](N=C(N)N)[C@@H](O)[C@@H]3N=C(N)N)O[C@@H](C)[C@]2(O)C=O)O[C@@H](CO)[C@H](O)[C@H]1O [STREPTOMYCIN] |  | 10.7 µM (≈ 6.22 µg/mL) |  | 5.3 µM (≈ 3.08 µg/mL) |  |  |  | 10.7 µM (≈ 6.22 µg/mL) |  | 2.6 µM (≈ 1.51 µg/mL) |  |  |  | 
Cc1ccc(C23Sc4cc(C)ccc4N=C2c2ccccc2C3=O)cc1 (configuration not stated) |  |  | 1.45 | 35.2 µM (≈ 12.5 µg/mL) |  |  | 0.85 | 141 µM (≈ 50 µg/mL) | 1.15 | 70.4 µM (≈ 25 µg/mL) | 1.15 | 70.4 µM (≈ 25 µg/mL) | 0.85 | 141 µM (≈ 50 µg/mL)
